Screens from PubChem BioAssay.
GSK3B inh = inhibitors of human GSK3beta kinase; P49841; GST-GSK3beta kinase, ADP-Glo luminescence, 60 min; hits give low values; activity score (negative = inhibition), % at 10 µM; actives 0.038% (n = 300,000); AID 2097;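 active = more than half of replicate wells score below -50%, meaning over 50% inhibition versus plate controls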
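Test system: GST-fused GSK3beta enzyme, cell-free | Quantity: 1.6 ng GST-GSK3beta enzyme per well | Reagent: 25 µM ATP with peptide substrate | Schedule: 60 min enzyme reaction, room temperature | Signal: Luminescent ADP-Glo measurement of ADP formed | Read-out basis: Score relative to plate controls | Control set: DMSO and 20 µM GW8510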
STK33 inh = blocks human STK33 kinase activity; actives 0.073% (n = 320,000); inhibition, % at 10 µM; AID 2661; purified STK33, MBP phosphorylation, ADP-Glo luminescence; Q9BYT3;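 active = inhibition at or above 25%, using the most active replicate where run in duplicate; inactive = inhibition below 25%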
DYRK1A inh = blocks rat Dyrk1A kinase activity. Q63470. ADP-Glo luminescence, NFATc1 peptide. inhibition, % at 12.5 µM. actives 0.43% (n = 310,000); in the data active = inhibition above about 50%
GSK3 alpha inh = inhibitors of human GSK-3 alpha kinase | ADP-Glo luminescence, 60 min | actives 0.1% (n = 320,000) | inhibition, % at 10 µM | P49840;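 active = more than half of replicates show inhibition above 20%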;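 also: GST-tagged GSK-3 alpha with peptide substrate and 25 µM ATP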
Dyrk1A artifact = counter-screen for Dyrk1A inhibitors: ADP-Glo luciferase artifacts | shares compounds with DYRK1A inh | ADP-Glo luciferase artifact assay, no Dyrk1A, luminescence | AC50, µM (doses to about 12 µM) | 1,300 tested, under 10 active | AID 588348;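 active = fitted half-maximal dose AC50 no more than ten times the top valid tested dose, with luminescence dropping as dose rises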
A number is an active result; i = inactive; nt = no result shown. The full list was thinned out, with hits kept by preference.

SMILES | GSK3B inh | STK33 inh | DYRK1A inh | GSK3 alpha inh | Dyrk1A artifact
O=S(=O)(O)c1cc(O)c2c(O)c(N=Nc3cc(Cl)ccc3O)c(S(=O)(=O)O)cc2c1 | i | i | i | i | nt
Cc1cccc(CNc2ncnc3ccc(-c4ccc5c(c4)OCO5)cc23)c1 | nt | i | 51 | i | i
O=C(c1ccccc1)c1ccc2cc(O)ccc2c1 | i | i | 64 | i | i
Cc1ccnc(NC(=O)c2cccc(S(=O)(=O)N3CCN(c4ccccc4)CC3)c2)c1 | i | i | 60 | i | i
N#Cc1c2n(c3c(=O)[nH]cnc13)CCCC2 | i | i | i | i | nt
CC1(C)Nc2ccc(O)cc2-c2c1ssc2=S | i | i | 52 | i | i
COC(=O)[C@@H](Cc1c[nH]c2ccccc12)NCc1cccc(B(O)O)c1 | nt | nt | i | nt | nt
CCc1nc2sc3c(c2c(=O)n1N)CC(C)(C)OC3 | i | i | i | i | nt
S=c1[nH]c2ccccc2n1CCc1ccncc1 | nt | nt | i | nt | nt
O=C(c1ccccc1)c1ccc2ccccc2c1 | nt | nt | i | nt | nt
N#C/C(=C/c1ccccc1)C(=O)NCc1ccccc1 | i | i | i | i | nt
S=c1sc2ccccc2n1CCc1ccncc1 | i | i | 62 | i | i
O=c1c(O)cccc2cc(O)c(O)c(O)c12 | i | i | 82 | i | i
COc1cccc(NC(=O)NNC(=O)CCc2ccc(O)c(O)c2)c1 | i | i | i | i | nt
CC1=C(C(=O)OC(C)C)C(c2cccs2)n2ncnc2N1 (configuration not stated) | i | i | i | i | nt
COc1ccc(C(=O)N2CCN(c3c(C)cccc3C)CC2)cc1OC | i | i | 59 | nt | i
Cc1cccc(NC(=S)NN2CCN(C)CC2)c1 | i | i | 54 | i | i
CCCCC(CC)CN=C(N)NC(N)=NCCCCCCN=C(N)NC(N)=NCC(CC)CCCC (configuration not stated) | nt | 29 | 52 | i | i
CC(C)CCNc1nc(N)c([N+](=O)[O-])c(NC2CCCCC2)n1 | i | i | i | i | nt
Cc1ccc2c(c1)C(=C(C#N)C#N)CCN2 | nt | nt | 61 | nt | i
